Laboratory results taken from ChEMBL document CHEMBL1141693, “Discovery of benzoylpiperazines as a novel class of potent and selective GlyT1 inhibitors” (Bioorg Med Chem Lett, 2008).
In brackets after ≈: the same amount, converted by molar mass. Activity calls are given as the source filed them. No cut-off for these calls is given here.

Key:
[1] = Ratio of drug level in brain to plasma in mouse at 10 mg/kg, po; type: ADME, organism-based; design: dose 10 mg/kg, route oral; conditions: read-out: BPR
In short: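 Mouse pharmacokinetics after a 10 mg/kg oral dose. Brain/plasma ratio taken from brain Cmax (ng/g) and plasma Cmax (ng/mL). Values are the average of two independent experiments.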

[2] = Membrane permeability by PAMPA; type: ADME; conditions: read-out: permeability
In short: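 PAMPA artificial-membrane permeation, reported as the permeation constant Pe in 10^-6 cm/s.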

[3] = biological target: Cytochrome P450 2D6 (Homo sapiens, UniProt P10635); assay: Inhibition of CYP2D6; type: ADME
Chain of Cytochrome P450 2D6 (P10635 whole entry): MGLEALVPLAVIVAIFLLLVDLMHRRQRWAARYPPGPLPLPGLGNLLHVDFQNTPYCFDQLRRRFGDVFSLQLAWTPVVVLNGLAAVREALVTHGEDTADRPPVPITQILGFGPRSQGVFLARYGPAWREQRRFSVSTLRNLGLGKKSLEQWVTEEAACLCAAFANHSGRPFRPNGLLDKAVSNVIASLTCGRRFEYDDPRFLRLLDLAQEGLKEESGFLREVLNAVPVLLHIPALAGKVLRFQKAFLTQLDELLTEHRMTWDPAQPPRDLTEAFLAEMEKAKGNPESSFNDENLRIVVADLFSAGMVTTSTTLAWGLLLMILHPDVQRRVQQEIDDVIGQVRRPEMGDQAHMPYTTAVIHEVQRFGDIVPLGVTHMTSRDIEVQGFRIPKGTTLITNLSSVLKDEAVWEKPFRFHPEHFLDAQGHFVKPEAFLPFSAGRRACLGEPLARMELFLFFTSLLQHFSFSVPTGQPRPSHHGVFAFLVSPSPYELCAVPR

[4] = Metabolic stability in mouse liver microsomes assessed as intrinsic clearance per […] of protein; type: ADME, Microsome
In short: (§1)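 Intrinsic clearance measured in liver microsomes from rat, mouse or human, expressed per mg microsomal protein.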

[5] = Clearance in mouse at 2 mg/kg, iv; type: ADME, organism-based; design: dose 2 mg/kg, route intravenous; conditions: in vivo
[6] = Cmax in mouse plasma at 10 mg/kg, po; type: ADME, organism-based; design: dose 10 mg/kg, route oral
[7] = Fraction unbound in mouse plasma at 10 mg/kg, po; type: ADME, organism-based; design: dose 10 mg/kg, route oral
[8] = Half life in mouse at 10 mg/kg, po; type: ADME, organism-based; design: dose 10 mg/kg, route oral; conditions: in vivo
[9] = Aqueous solubility in phosphate buffer at pH 6.5 by lyophilization solubility assay; type: physicochemical
In short: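 Aqueous solubility was measured at pH 6.5 in a lyophilization solubility assay.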

[10] = test system: Liver microsomes; assay: Metabolic stability in human liver microsomes assessed as intrinsic clearance per […] of protein; type: ADME, Microsome; in short: as §1
[11] = Volume of distribution at steady state in mouse at 2 mg/kg, iv; type: ADME, organism-based; design: dose 2 mg/kg, route intravenous; conditions: in vivo, read-out: Vdss
[12] = Cmax in mouse brain at 10 mg/kg, po; type: ADME, organism-based; design: dose 10 mg/kg, route oral
[13] = biological target: T1, Sodium- and chloride-dependent glycine transporter 2 (Homo sapiens) (UniProt Q9Y345); assay: Inhibition of [3H]glycine uptake at human glycine transporter 2 expressed in CHO cells at 30 uM by scintillation counter; type: cell-based
T1 sequence (whole entry): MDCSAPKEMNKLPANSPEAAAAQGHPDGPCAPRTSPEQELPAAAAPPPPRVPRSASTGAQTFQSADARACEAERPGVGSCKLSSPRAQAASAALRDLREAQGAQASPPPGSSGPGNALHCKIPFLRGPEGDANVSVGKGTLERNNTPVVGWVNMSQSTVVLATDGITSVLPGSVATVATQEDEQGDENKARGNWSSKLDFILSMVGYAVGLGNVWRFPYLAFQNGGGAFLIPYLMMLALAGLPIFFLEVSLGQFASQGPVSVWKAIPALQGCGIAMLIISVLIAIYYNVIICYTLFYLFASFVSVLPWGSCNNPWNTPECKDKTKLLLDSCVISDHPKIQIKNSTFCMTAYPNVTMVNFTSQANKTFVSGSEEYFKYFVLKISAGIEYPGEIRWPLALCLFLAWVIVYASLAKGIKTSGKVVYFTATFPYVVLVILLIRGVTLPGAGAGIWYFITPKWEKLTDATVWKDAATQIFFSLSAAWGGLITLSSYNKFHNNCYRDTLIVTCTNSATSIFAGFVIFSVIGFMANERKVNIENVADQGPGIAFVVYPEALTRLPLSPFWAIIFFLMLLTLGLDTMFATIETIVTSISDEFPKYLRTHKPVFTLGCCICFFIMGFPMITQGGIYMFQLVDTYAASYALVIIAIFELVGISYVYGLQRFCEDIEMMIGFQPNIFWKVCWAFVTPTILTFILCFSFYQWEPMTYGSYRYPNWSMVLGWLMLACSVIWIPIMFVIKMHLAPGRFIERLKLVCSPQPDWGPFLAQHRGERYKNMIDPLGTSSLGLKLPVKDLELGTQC

[14] = biological target: T2, Sodium- and chloride-dependent glycine transporter 1 (Homo sapiens, UniProt P48067); assay: Inhibition of [3H]glycine uptake at human glycine transporter 1 expressed in CHO cells by scintillation counter; type: cell-based
T2 sequence (P48067 whole entry): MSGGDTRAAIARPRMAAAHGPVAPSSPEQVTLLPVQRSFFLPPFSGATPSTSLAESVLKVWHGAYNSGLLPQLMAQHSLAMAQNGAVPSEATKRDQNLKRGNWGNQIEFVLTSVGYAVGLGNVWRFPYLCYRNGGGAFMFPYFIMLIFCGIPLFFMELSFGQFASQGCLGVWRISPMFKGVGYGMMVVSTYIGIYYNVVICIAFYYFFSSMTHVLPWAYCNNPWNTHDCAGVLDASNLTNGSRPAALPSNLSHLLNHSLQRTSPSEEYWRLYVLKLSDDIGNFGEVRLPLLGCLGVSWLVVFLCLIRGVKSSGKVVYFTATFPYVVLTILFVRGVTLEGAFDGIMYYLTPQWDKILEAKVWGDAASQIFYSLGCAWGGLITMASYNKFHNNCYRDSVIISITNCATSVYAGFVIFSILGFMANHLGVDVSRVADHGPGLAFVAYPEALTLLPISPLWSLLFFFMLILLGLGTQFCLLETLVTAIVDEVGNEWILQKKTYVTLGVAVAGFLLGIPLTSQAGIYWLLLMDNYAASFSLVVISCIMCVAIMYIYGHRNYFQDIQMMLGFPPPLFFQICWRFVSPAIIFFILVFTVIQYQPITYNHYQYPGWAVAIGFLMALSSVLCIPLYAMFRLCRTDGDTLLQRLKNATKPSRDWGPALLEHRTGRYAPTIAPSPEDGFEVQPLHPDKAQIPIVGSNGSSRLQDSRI

[15] = Oral bioavailability in mouse at 10 mg/kg; type: ADME, organism-based; conditions: in vivo
[16] = biological target: T3, Catechol O-methyltransferase (Homo sapiens) (UniProt P21964); assay: Inhibition of catechol-O-methyl transferase at 10 uM
T3 sequence (whole entry): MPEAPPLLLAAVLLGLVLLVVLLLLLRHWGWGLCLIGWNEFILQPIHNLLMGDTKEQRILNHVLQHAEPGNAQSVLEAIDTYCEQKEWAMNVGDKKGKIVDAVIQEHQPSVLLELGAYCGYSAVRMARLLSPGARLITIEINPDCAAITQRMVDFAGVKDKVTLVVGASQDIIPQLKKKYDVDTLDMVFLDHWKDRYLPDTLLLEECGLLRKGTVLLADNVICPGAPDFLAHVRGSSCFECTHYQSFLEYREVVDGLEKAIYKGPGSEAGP
In short: (§2)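 Run within an outsourced CEREP selectivity screen of 80 targets (transmembrane and soluble receptors, enzymes, ion channels, monoamine transporters). The compound was tested at a single concentration and the read-out was percent inhibition of each target.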

[17] = biological target: T4, MAO-A (Homo sapiens, UniProt P21397); assay: Inhibition of MAOA at 10 uM
T4 sequence (P21397 whole entry): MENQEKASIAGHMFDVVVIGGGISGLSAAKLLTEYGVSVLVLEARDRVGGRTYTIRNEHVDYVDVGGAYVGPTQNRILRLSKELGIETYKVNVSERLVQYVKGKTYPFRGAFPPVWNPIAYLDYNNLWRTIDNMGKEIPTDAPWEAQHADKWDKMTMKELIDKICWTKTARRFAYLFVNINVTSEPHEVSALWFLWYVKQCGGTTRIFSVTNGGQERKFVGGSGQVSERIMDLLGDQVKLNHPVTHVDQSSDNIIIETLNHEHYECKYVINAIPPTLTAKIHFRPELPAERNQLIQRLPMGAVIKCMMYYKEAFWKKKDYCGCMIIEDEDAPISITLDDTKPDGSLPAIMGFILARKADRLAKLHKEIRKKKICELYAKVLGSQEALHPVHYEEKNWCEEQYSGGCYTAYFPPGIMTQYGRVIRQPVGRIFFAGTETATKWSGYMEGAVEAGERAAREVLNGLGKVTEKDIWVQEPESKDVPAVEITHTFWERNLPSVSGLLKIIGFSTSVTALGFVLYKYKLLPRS
In short: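 CEREP selectivity screen across a panel of 80 targets (receptors, enzymes, ion channels, monoamine transporters). Percent inhibition was read at a single test concentration.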

[18] = organism: Homo sapiens; assay: Selectivity ratio of IC50 for human glycine transporter 2 to IC50 for human glycine transporter 1
In short: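 [³H]-glycine uptake inhibition in cells transfected with human GlyT1 or human GlyT2 cDNA. Each EC50 is the average of at least two independent experiments. Selectivity is the ratio of GlyT2 EC50 to GlyT1 EC50.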

[19] = biological target: T5, Sodium- and chloride-dependent glycine transporter 2 (Homo sapiens, UniProt Q9Y345); assay: Inhibition of [3H]glycine uptake at human glycine transporter 2 expressed in CHO cells by scintillation counter; type: cell-based
T5 sequence (Q9Y345 whole entry): T1 sequence (whole entry)
In short: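 [³H]-glycine uptake inhibition in cells transfected with human GlyT2 cDNA. EC50 is the average of at least two independent experiments.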

[20] = test system: Liver microsomes; assay: Metabolic stability in rat liver microsomes assessed as intrinsic clearance per […] of protein; type: ADME, Microsome; in short: as §1
[21] = Inhibition of phosphodiesterase at 10 uM
In short: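 CEREP selectivity panel of 80 targets: transmembrane and soluble receptors, enzymes, ion channels and monoamine transporters. Single test concentration of 10 µM; read-out is percent inhibition.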

[22] = biological target: Acetylcholinesterase (Homo sapiens) (UniProt P22303); assay: Inhibition of acetylcholinesterase at 10 uM; in short: as §2
Chain of Acetylcholinesterase (Homo sapiens) (P22303 whole entry): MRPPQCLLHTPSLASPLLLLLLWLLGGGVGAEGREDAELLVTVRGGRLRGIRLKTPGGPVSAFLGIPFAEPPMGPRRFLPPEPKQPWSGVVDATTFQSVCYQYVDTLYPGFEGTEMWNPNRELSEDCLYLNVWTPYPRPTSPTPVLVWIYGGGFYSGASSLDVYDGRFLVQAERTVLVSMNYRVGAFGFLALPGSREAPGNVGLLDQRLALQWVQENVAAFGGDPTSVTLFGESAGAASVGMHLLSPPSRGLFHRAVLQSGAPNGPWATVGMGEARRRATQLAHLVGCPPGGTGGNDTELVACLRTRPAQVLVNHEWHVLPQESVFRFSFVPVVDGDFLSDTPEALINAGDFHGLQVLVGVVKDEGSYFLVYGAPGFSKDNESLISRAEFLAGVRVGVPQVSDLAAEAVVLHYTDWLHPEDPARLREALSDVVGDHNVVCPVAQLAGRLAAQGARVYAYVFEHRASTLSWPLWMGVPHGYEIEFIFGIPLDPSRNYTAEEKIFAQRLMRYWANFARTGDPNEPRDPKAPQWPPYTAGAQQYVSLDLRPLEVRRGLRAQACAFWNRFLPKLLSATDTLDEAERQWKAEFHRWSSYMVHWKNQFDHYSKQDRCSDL

SMILES: CS(=O)(=O)c1ccc(OCC2CC2)c(C(=O)N2CCN(c3ccc(C#N)cc3F)CC2)c1
- Kp [1]: 0.1
- Papp [2]: 3.2 ×10⁻⁶ cm/s
- IC50 [3]: > 29100 nM
- clearance [4]: 9 µL/min/mg
- clearance [5]: 9.5 mL/min/kg
- Cmax [6]: 3880 ng/mL
- fraction unbound [7]: 0.12
- half-life [8]: 5.8 h
- solubility [9]: 31 µg/mL (≈ 67.8 µM)
- clearance [10]: 4 µL/min/mg
- Vd [11]: 2.8 L/kg
- Cmax [12]: 373 ng/g
- Activity [13]: inactive
- EC50 [14]: 16 nM
- bioavailability [15]: 100%

SMILES: CC(=O)c1ccc(N2CCN(C(=O)c3cc(S(C)(=O)=O)ccc3N3CCOCC3)CC2)c(F)c1
- Papp [2]: 3.1 ×10⁻⁶ cm/s
- inhibition [16]: < 20%
- inhibition at 10 µM [17]: < 20%
- Ratio EC50 [18]: > 417
- EC50 [19]: > 30000 nM
- solubility [9]: 30 µg/mL (≈ 61.3 µM)
- clearance [10]: 26 µL/min/mg
- clearance [20]: 40 µL/min/mg
- inhibition [21]: < 20%
- EC50 [14]: 70 nM
- inhibition [22]: < 20%
